Converted amounts (≈) assume the structure as drawn.
Legend:
Type in all cases: functional
[1] = tested on: Pichia kudriavzevii; assay: Antifungal activity against Candida krusei by micro-broth dilution method
Procedure, shortened: (§1)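 Broth microdilution in 96-well plates following the NCCLS method. DMSO solutions of test agents were serially diluted in growth medium, inoculated, and incubated at 35 °C. MIC80 is the first well showing roughly 80% growth reduction versus the drug-free control. C. albicans ATCC76615 and Cry. neoformans ATCC32609 served as quality-control strains. Each test was done three times; the mean of replicates is reported.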

[2] = tested on: Nannizzia gypsea; assay: Antifungal activity against Microsporum gypseum by micro-broth dilution method; procedure, shortened: as §1
[3] = tested on: Trichophyton rubrum; assay: Antifungal activity against Trichophyton rubrum by micro-broth dilution method; procedure, shortened: as §1
[4] = tested on: Candida tropicalis; assay: Antifungal activity against Candida tropicalis by micro-broth dilution method; procedure, shortened: as §1
[5] = tested on: Candida parapsilosis; assay: Antifungal activity against Candida parapsilosis by micro-broth dilution method; conditions: Lodderomyces parapsilosis; procedure, shortened: as §1
[6] = tested on: Candida albicans; assay: Antifungal activity against Candida albicans ATCC 76615 after 24 hrs by micro-broth dilution method; conditions: ATCC 76615, 24 h
Procedure, shortened: (§2)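 NCCLS (M27-A2) broth microdilution in 96-well format. Compounds in DMSO, serially diluted in growth medium, inoculated, incubated at 35 °C, and read at 24 h (C. albicans ATCC76615) or 72 h (Cry. neoformans ATCC32609). MIC80 is the first well with about 80% less growth than the drug-free well. Three independent runs per agent; the mean of replicates is reported.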

[7] = tested on: Aspergillus fumigatus; assay: Antifungal activity against Aspergillus fumigatus by micro-broth dilution method; procedure, shortened: as §1
[8] = tested on: Cryptococcus neoformans; assay: Antifungal activity against Cryptococcus neoformans ATCC 32609 after 72 hrs by micro-broth dilution method; conditions: ATCC 32609, 72 h; procedure, shortened: as §2

Compound	MIC80 [1] [µg/mL]	MIC80 [2] [µg/mL]	MIC80 [3] [µg/mL]	MIC80 [4] [µg/mL]	MIC80 [5] [µg/mL]	MIC80 [6] [µg/mL]	MIC80 [7] [µg/mL]	MIC80 [8] [µg/mL]
C=CCN(Cc1ccccc1Cl)CC(O)(Cn1cncn1)c1ccc(F)cc1F (stereo not drawn)	0.0625 (≈ 0.149 µM)	0.0625 (≈ 0.149 µM)	1 (≈ 2.39 µM)	0.25 (≈ 0.597 µM)	0.0625 (≈ 0.149 µM)	0.0156 (≈ 0.0372 µM)	> 64	0.25 (≈ 0.597 µM)
C=CCN(Cc1ccc(CC)cc1)CC(O)(Cn1cncn1)c1ccc(F)cc1F (stereo not drawn)	0.25 (≈ 0.606 µM)	0.0625 (≈ 0.152 µM)	1 (≈ 2.42 µM)	0.0156 (≈ 0.0378 µM)	1 (≈ 2.42 µM)	0.25 (≈ 0.606 µM)	> 64	0.25 (≈ 0.606 µM)
C=CCN(Cc1ccc(C(=O)Oc2ccc([N+](=O)[O-])cc2)cc1)CC(O)(Cn1cncn1)c1ccc(F)cc1F (stereo not drawn)	1 (≈ 1.82 µM)	0.25 (≈ 0.455 µM)	4 (≈ 7.28 µM)	1 (≈ 1.82 µM)	1 (≈ 1.82 µM)	0.25 (≈ 0.455 µM)	> 64	1 (≈ 1.82 µM)
C[C@@H]1[C@H](O)[C@@H](C)/C=C/C=C/C=C/C=C/C=C/C=C/C=C/[C@H](O[C@@H]2O[C@H](C)[C@@H](O)[C@H](N)[C@@H]2O)C[C@@H]2O[C@](O)(C[C@@H](O)C[C@@H](O)[C@H](O)CC[C@@H](O)C[C@@H](O)CC(=O)O[C@H]1C)C[C@H](O)[C@H]2C(=O)O [AMPHOTERICIN B]	2 (≈ 2.16 µM)	2 (≈ 2.16 µM)	2 (≈ 2.16 µM)	2 (≈ 2.16 µM)	2 (≈ 2.16 µM)	2 (≈ 2.16 µM)	64 (≈ 69.3 µM)	2 (≈ 2.16 µM)
C=CCN(Cc1ccc([N+](=O)[O-])cc1)CC(O)(Cn1cncn1)c1ccc(F)cc1F (stereo not drawn)	0.0625 (≈ 0.146 µM)	0.0156 (≈ 0.0363 µM)	0.25 (≈ 0.582 µM)	0.25 (≈ 0.582 µM)	0.0625 (≈ 0.146 µM)	0.0156 (≈ 0.0363 µM)	> 64	0.25 (≈ 0.582 µM)
C=CCN(Cc1ccccc1Br)CC(O)(Cn1cncn1)c1ccc(F)cc1F (stereo not drawn)	0.25 (≈ 0.54 µM)	0.0156 (≈ 0.0337 µM)	0.25 (≈ 0.54 µM)	0.0625 (≈ 0.135 µM)	0.25 (≈ 0.54 µM)	0.0625 (≈ 0.135 µM)	> 64	0.25 (≈ 0.54 µM)
C=CCN(Cc1ccc(C(=O)OCC(C)C)cc1)CC(O)(Cn1cncn1)c1ccc(F)cc1F (stereo not drawn)	1 (≈ 2.06 µM)	0.25 (≈ 0.516 µM)	0.0625 (≈ 0.129 µM)	1 (≈ 2.06 µM)	0.25 (≈ 0.516 µM)	1 (≈ 2.06 µM)	> 64	1 (≈ 2.06 µM)
CC(=O)N1CCN(c2ccc(OCC3COC(Cn4ccnc4)(c4ccc(Cl)cc4Cl)O3)cc2)CC1 (stereo not drawn) [KETOCONAZOLE]	0.25 (≈ 0.47 µM)	0.0156 (≈ 0.0294 µM)	0.0625 (≈ 0.118 µM)	0.0625 (≈ 0.118 µM)	0.0625 (≈ 0.118 µM)	0.0156 (≈ 0.0294 µM)	1 (≈ 1.88 µM)	0.0625 (≈ 0.118 µM)

The next lines start with the values.

MIC80 [1] [µg/mL]	MIC80 [2] [µg/mL]	MIC80 [3] [µg/mL]	MIC80 [4] [µg/mL]	MIC80 [5] [µg/mL]	MIC80 [6] [µg/mL]	MIC80 [7] [µg/mL]	MIC80 [8] [µg/mL]	Compound
1 (≈ 2.06 µM)	1 (≈ 2.06 µM)	1 (≈ 2.06 µM)	1 (≈ 2.06 µM)	1 (≈ 2.06 µM)	0.25 (≈ 0.516 µM)	> 64	1 (≈ 2.06 µM)	C=CCN(Cc1ccc(C(=O)OCCCC)cc1)CC(O)(Cn1cncn1)c1ccc(F)cc1F (stereo not drawn)
4 (≈ 7.28 µM)	1 (≈ 1.82 µM)	4 (≈ 7.28 µM)	0.0625 (≈ 0.114 µM)	0.25 (≈ 0.455 µM)	0.25 (≈ 0.455 µM)	> 64	1 (≈ 1.82 µM)	C=CCN(Cc1ccc(C(=O)Oc2cccc([N+](=O)[O-])c2)cc1)CC(O)(Cn1cncn1)c1ccc(F)cc1F (stereo not drawn)
0.0625 (≈ 0.155 µM)	0.0156 (≈ 0.0388 µM)	1 (≈ 2.48 µM)	0.0625 (≈ 0.155 µM)	0.0625 (≈ 0.155 µM)	0.0156 (≈ 0.0388 µM)	> 64	0.0625 (≈ 0.155 µM)	C=CCN(Cc1ccc(F)cc1)CC(O)(Cn1cncn1)c1ccc(F)cc1F (stereo not drawn)
0.25 (≈ 0.551 µM)	1 (≈ 2.21 µM)	1 (≈ 2.21 µM)	0.25 (≈ 0.551 µM)	0.25 (≈ 0.551 µM)	1 (≈ 2.21 µM)	16 (≈ 35.3 µM)	1 (≈ 2.21 µM)	C=CCN(Cc1ccc(Cl)cc1Cl)CC(O)(Cn1cncn1)c1ccc(F)cc1F (stereo not drawn)
16 (≈ 28.4 µM)	4 (≈ 7.11 µM)	64 (≈ 114 µM)	16 (≈ 28.4 µM)	4 (≈ 7.11 µM)	0.0625 (≈ 0.111 µM)	> 64	> 64	C=CCN(Cc1ccc(C(=O)Oc2ccccc2C(=O)OC)cc1)CC(O)(Cn1cncn1)c1ccc(F)cc1F (stereo not drawn)
0.0625 (≈ 0.155 µM)	0.0156 (≈ 0.0388 µM)	0.25 (≈ 0.621 µM)	0.0625 (≈ 0.155 µM)	0.0625 (≈ 0.155 µM)	0.0156 (≈ 0.0388 µM)	> 64	0.0625 (≈ 0.155 µM)	C=CCN(Cc1cccc(F)c1)CC(O)(Cn1cncn1)c1ccc(F)cc1F (stereo not drawn)
0.0156 (≈ 0.0388 µM)	0.0039 (≈ 0.00969 µM)	0.25 (≈ 0.621 µM)	0.0625 (≈ 0.155 µM)	0.0156 (≈ 0.0388 µM)	0.0039 (≈ 0.00969 µM)	> 64	0.0625 (≈ 0.155 µM)	C=CCN(Cc1ccccc1F)CC(O)(Cn1cncn1)c1ccc(F)cc1F (stereo not drawn)
0.0625 (≈ 0.141 µM)	0.0156 (≈ 0.0353 µM)	0.25 (≈ 0.565 µM)	0.0625 (≈ 0.141 µM)	0.25 (≈ 0.565 µM)	0.0625 (≈ 0.141 µM)	> 64	0.25 (≈ 0.565 µM)	C=CCN(Cc1ccc(C(=O)OC)cc1)CC(O)(Cn1cncn1)c1ccc(F)cc1F (stereo not drawn)
